According to ChEMBL document CHEMBL1133010, “Structure-function studies of polymyxin B nonapeptide: implications to sensitization of gram-negative bacteria” (J Med Chem, 2000):
≈ marks a conversion by molar mass, not a printed value. One block for each compound: values may come before it.

What was measured:
Format in all cases: functional
Escherichia coli [1] = experiment: Inhibitory concentration required to displace dansyl-PMBN (0.55 uM) from maximal specific binding to Escherichia coli LPS; details: Escherichia coli
In short: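 Fluorescence displacement assay. E. coli LPS (3 µg/mL, ~2 × 10^-7 M) in 5 mM HEPES pH 7.2 was pre-equilibrated with dansyl-PMBN (0.55 µM). Peptide was added stepwise at 5-min intervals from 1 × 10^-5 to 1 × 10^-3 M stocks. Fluorescence read at excitation 340 nm and emission 485 nm after each addition. Percent inhibition was plotted against concentration to give maximal and 50% displacement. 2-3 repeats.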

Klebsiella pneumoniae [2] = experiment: Antimicrobial activity against Klebsiella pneumoniae (Klebsiella pneumoniae)
In short: (§1)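 Clinical isolates grown on nutrient agar and kept at 4 °C. Overnight culture in isotonic sensitest broth (ISB) adjusted to 1 × 10^5 CFU/mL and inoculated into wells holding a 2-fold serial dilution (1000-0.5 µg/mL) of test agent in ISB. Incubated 20 h at 37 °C. MIC is the lowest concentration with no visible growth. 4-8 separate tests, varying by no more than one dilution.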

Klebsiella pneumoniae [3] = experiment: Relative sensitizing activity against Klebsiella pneumoniae was determined as a percent of pPMBN (50 ug/mL) as a control
In short: (§2)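 Clinical isolates at 1 × 10^5 CFU per well, in ISB with a 2-fold serial dilution (1000-0.5 µg/mL) of novobiocin. Peptide added at 50 µg/mL final. Incubated 20 h at 37 °C and read by visible growth. Sensitizing activity is the fold drop in novobiocin MIC with versus without peptide, expressed as percent of that given by 50 µg/mL pPMBN.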

Escherichia coli [4] = experiment: Antimicrobial activity against Escherichia coli (Escherichia coli); in short: as §1
Escherichia coli [5] = experiment: Relative sensitizing activity against Escherichia coli was determined as a percent of pPMBN (50 ug/mL) as a control; in short: as §2
Klebsiella pneumoniae [6] = experiment: Minimal inhibitory concentration of compound required against Klebsiella pneumoniae was evaluated; Inactive; in short: as §1
Pseudomonas aeruginosa = experiment: Minimal inhibitory concentration of compound required against Pseudomonas aeruginosa was evaluated
In short: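 P. aeruginosa clinical isolate kept on nutrient agar at 4 °C. Overnight culture in isotonic sensitest broth adjusted to 1 × 10^5 CFU/mL and added to serial 2-fold dilutions (1000-0.5 µg/mL) of test agent in the same broth. MIC is the lowest concentration with no visible growth after 20 h at 37 °C. 4-8 separate tests, varying by no more than one dilution.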

Escherichia coli [7] = experiment: Minimal inhibitory concentration of compound required against Escherichia coli was evaluated; Inactive; in short: as §1

Compound: CC(C)C[C@@H]1NC(=O)[C@@H](Cc2ccccc2)NC(=O)[C@H](CCCCN)NC(=O)[C@@H](NC(=O)[C@H](CCCCN)NC(=O)[C@@H](N)[C@@H](C)O)CCCCNC(=O)[C@H]([C@@H](C)O)NC(=O)[C@H](CCCCN)NC(=O)[C@H](CCCCN)NC1=O
- IC50 (Escherichia coli [1]): 35 µM

Compound: CC(C)C[C@@H]1NC(=O)[C@@H](Cc2ccccc2)NC(=O)[C@H](CCN)NC(=O)[C@@H](NC(=O)[C@H](CCN)NC(=O)[C@@H](N)[C@@H](C)O)CCNC(=O)[C@H]([C@@H](C)O)NC(=O)[C@H](CCN)NC(=O)[C@H](CCN)NC1=O (stereo in doubt; form 1) [listing 1 of 2 here]
- IC50 (Escherichia coli [1]): 2.5 µM

Compound: CO[C@@H]1[C@@H](OC(N)=O)[C@@H](O)[C@H](Oc2ccc3c(O)c(NC(=O)c4ccc(O)c(CC=C(C)C)c4)c(=O)oc3c2C)OC1(C)C [NOVOBIOCIN]
- MIC (Klebsiella pneumoniae [2]): 250 µg/mL (≈ 408 µM)
- MIC (Klebsiella pneumoniae [3]): 62 µg/mL
- MIC (Escherichia coli [4]): 125 µg/mL (≈ 204 µM)
- MIC (Escherichia coli [5]): 125 µg/mL

Compound: CC(C)C[C@@H]1NC(=O)[C@@H](Cc2ccccc2)NC(=O)[C@H](CCN)NC(=O)[C@@H](NC(=O)[C@H](CCN)NC(=O)[C@@H](N)[C@@H](C)O)CCNC(=O)[C@H]([C@@H](C)O)NC(=O)[C@H](CCN)NC(=O)[C@H](CCN)NC1=O (stereo in doubt; form 1) [listing 2 of 2 here]
- MIC (Klebsiella pneumoniae [6]): ≥ 1000 µg/mL
- MIC (Pseudomonas aeruginosa): 8 µg/mL (≈ 8.31 µM)
- Activity (Klebsiella pneumoniae [3]): 100%
- Activity (Escherichia coli [5]): 100%
- MIC (Escherichia coli [7]): ≥ 1000 µg/mL

Continued, values first:

- IC50 (Escherichia coli [1]): 15 µM
Compound: CC(C)C[C@@H]1NC(=O)[C@@H](Cc2ccccc2)NC(=O)[C@@H](NC(=O)[C@H](CCN)NC(=O)[C@H](CCN)NC(=O)[C@@H](N)[C@@H](C)O)CCNC(=O)[C@H]([C@@H](C)O)NC(=O)[C@H](CCN)NC(=O)[C@H](CCN)NC1=O

- IC50 (Escherichia coli [1]): 8 µM
Compound: CC(C)C[C@@H]1NC(=O)[C@@H](Cc2ccccc2)NC(=O)[C@H](CCN)NC(=O)[C@H](CCN)NC(=O)[C@@H](NC(=O)[C@@H](N)[C@@H](C)O)CCNC(=O)[C@H]([C@@H](C)O)NC(=O)[C@H](CCN)NC(=O)[C@H](CCN)NC1=O

- IC50 (Escherichia coli [1]): 30 µM
Compound: CC(C)C[C@@H]1NC(=O)[C@@H](Cc2ccccc2)NC(=O)[C@H](CCCCN)NC(=O)[C@@H](NC(=O)[C@H](CCCCN)NC(=O)[C@@H](N)[C@@H](C)O)CCNC(=O)[C@H]([C@@H](C)O)NC(=O)[C@H](CCCCN)NC(=O)[C@H](CCCCN)NC1=O

- IC50 (Escherichia coli [1]): 25 µM
Compound: CC(C)C[C@@H]1NC(=O)[C@@H](Cc2ccccc2)NC(=O)[C@H](CCCN)NC(=O)[C@@H](NC(=O)[C@H](CCCN)NC(=O)[C@@H](N)[C@@H](C)O)CCCNC(=O)[C@H]([C@@H](C)O)NC(=O)[C@H](CCCN)NC(=O)[C@H](CCCN)NC1=O

- IC50 (Escherichia coli [1]): 8 µM
Compound: CC(C)C[C@@H]1NC(=O)[C@H](Cc2ccccc2)NC(=O)[C@H](CCN)NC(=O)[C@@H](NC(=O)[C@H](CCN)NC(=O)[C@@H](N)[C@@H](C)O)CCNC(=O)[C@H]([C@@H](C)O)NC(=O)[C@H](CCN)NC(=O)[C@H](CCN)NC1=O
